Tests used:
Type in all cases: functional
Klebsiella pneumoniae [1] = test: Antimicrobial activity against Klebsiella pneumoniae isolate KpKPC expressing multidrug-resistant blaKPC gene assessed as susceptible isolates by Etest
Outline: (§1)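 Etest of fosfomycin MICs, with MICs rounded up to the next doubling concentration (e.g., 48 to 64 μg/ml). E. coli ATCC 25922 and P. aeruginosa ATCC 27853 included as controls. Isolates categorised as susceptible or resistant.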

Klebsiella pneumoniae [2] = test: Antimicrobial activity against Klebsiella pneumoniae isolate KpKPC expressing multidrug-resistant blaKPC gene assessed as susceptible isolates by disk diffusion method
Outline: (§2)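 Fosfomycin disk diffusion with inhibition zone diameters read in mm and interpreted as susceptible, intermediate or resistant. E. coli ATCC 25922 and P. aeruginosa ATCC 27853 run as controls.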

Klebsiella pneumoniae [3] = test: Antimicrobial activity against Klebsiella pneumoniae isolate KpKPC expressing multidrug-resistant blaKPC gene assessed as resistant isolates by Etest; outline: as §1
Klebsiella pneumoniae [4] = test: Antimicrobial activity against Klebsiella pneumoniae isolate KpKPC expressing multidrug-resistant blaKPC gene assessed as resistant isolates by disk diffusion method; outline: as §2

## C[C@@H]1O[C@@H]1P(=O)(O)O [FOSFOMYCIN]
Klebsiella pneumoniae [1]
  Activity: 61.8%
Klebsiella pneumoniae [2]
  Activity: 63.2%
Klebsiella pneumoniae [3]
  Activity: 14.7%
Klebsiella pneumoniae [4]
  Activity: 2.9%

— ChEMBL document CHEMBL1212774, “In vitro activity of fosfomycin against blaKPC-containing Klebsiella pneumoniae isolates, including those nonsusceptible to tigecycline and/or colistin” (2010)
